Legend:
Mus musculus [1] = assay: Antiobesity activity in B6.V/J ob/ob mouse assessed as inhibition of food intake at 50 mg/kg, ip measured up to 2 hrs relative to vehicle-treated control; format: functional; settings: route intraperitoneal
Outline: (§1)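 Male mice were acclimated 1 week at 23 ± 3 °C and 50 ± 20% humidity, then fasted 24 h. They were dosed once intraperitoneally with vehicle or compound: 50 mg/kg in C57BL/6, or 12.5, 25 or 50 mg/kg in B6.V-Lep^ob/J. Food intake was measured at 2, 6 and 12 h versus vehicle control.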

[2] = Plasma concentration in Sprague-Dawley rat at 10 mg/kg, iv measured at 8 hrs; format: ADME, organism-based; design: dose 10 mg/kg, route intravenous
Outline: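 Rats fasted 12 h, then dosed orally by gavage or by bolus tail-vein injection at 2 ml/kg. Compound given as a 5 mg/ml solution in N-methyl-2-pyrrolidone/Tween 80/water (1:2:7). Samples taken at various times (n = 5) and stored at −70 °C. Plasma deproteinized with acetonitrile containing carbamazepine internal standard, then quantified by LC-MS/MS.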

Mus musculus [3] = assay: Antiobesity activity in B6.V/J ob/ob mouse assessed as change in lung weight at 50 mg/kg, po bid measured after 14 days (reference value: 0.143 +/- 0.013 g); format: functional
Mus musculus [4] = assay: Antiobesity activity in B6.V/J ob/ob mouse assessed as inhibition of food intake at 25 mg/kg, ip measured up to 12 hrs relative to vehicle-treated control; format: functional; settings: route intraperitoneal; outline: as §1
[5] = Displacement of [3H]-YM-09151-2 from cloned dopamine D4.2 receptor (unknown origin) expressed in Sf9 cells after 60 mins; design: species or system Homo sapiens
Outline: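 Sf9 membranes with cloned D4.2 receptor incubated with 0.2 nM [3H]YM-09151-2 for 60 min at 27 °C in 50 mM Tris-HCl pH 7.4, 5 mM MgCl2, 5 mM EDTA, 5 mM KCl, 1.5 mM CaCl2. Clozapine defined nonspecific binding. Filtered on glass-fiber filters presoaked in 0.3% PEI.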

Cl.Clc1cccc(Nc2nc(Cc3ccccc3)nc3c2CCNCC3)c1
inhibition in vivo at 50 mg/kg (Mus musculus [1]): 99.8% | concentration at 8 h [2]: 60 ng/mL | Activity (Mus musculus [3]): 0.14 g | inhibition in vivo at 25 mg/kg (Mus musculus [4]): 77.8% | IC50 [5]: 0.9 µM
